# Test results taken from ChEMBL document CHEMBL1138837, “Structure-activity study on the Phe side chain arrangement of endomorphins using conformationally constrained analogues” (J Med Chem, 2004).
# Residues, ends and D or L forms follow the SMILES beside them.
# Legend:
# [1] = biological target: Delta-type opioid receptor (Rattus norvegicus, UniProt P33533); experiment: Displacement of [3H]Ile5,6-deltorphin II from opioid receptor delta 1 of rat brain membranes; assay type: cell membranes, Membrane
# Delta-type opioid receptor, sequence (P33533 whole entry): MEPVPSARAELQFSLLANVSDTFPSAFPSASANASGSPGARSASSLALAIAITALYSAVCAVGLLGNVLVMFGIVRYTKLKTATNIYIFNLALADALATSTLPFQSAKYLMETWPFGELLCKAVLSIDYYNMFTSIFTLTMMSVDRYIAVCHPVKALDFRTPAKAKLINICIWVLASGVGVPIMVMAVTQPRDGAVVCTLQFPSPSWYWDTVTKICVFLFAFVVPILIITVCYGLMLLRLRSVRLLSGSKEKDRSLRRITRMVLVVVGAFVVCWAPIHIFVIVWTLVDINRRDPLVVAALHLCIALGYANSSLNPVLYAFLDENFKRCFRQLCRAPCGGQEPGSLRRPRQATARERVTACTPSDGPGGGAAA
# Mu-type opioid receptor [2] = biological target: T1, Mu-type opioid receptor (Rattus norvegicus, UniProt P33535); experiment: Displacement of [3H]endomorphin-2 from Opioid receptor mu 1 of rat brain membranes; assay type: cell membranes, Membrane
# T1 sequence (P33535 whole entry): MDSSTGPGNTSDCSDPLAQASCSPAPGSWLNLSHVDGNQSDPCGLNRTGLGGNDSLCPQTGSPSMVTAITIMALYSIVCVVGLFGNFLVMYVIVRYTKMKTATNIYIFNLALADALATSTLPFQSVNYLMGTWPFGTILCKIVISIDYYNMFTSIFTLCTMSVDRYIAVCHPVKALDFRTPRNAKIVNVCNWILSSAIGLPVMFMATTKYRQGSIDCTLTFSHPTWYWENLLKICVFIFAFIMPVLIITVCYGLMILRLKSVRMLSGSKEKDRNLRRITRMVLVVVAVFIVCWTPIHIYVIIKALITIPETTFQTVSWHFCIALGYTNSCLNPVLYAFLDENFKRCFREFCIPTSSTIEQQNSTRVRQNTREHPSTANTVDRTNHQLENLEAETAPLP
# [3] = Half-life in rat brain homogenate; assay type: ADME
# Procedure, shortened: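 Peptide from a 1 mM stock in 50 mM Tris-HCl, pH 7.4, was incubated at 37 °C with rat brain homogenate (5.4 mg/mL protein). Timed aliquots were acidified with 0.1 M HCl, centrifuged, and analysed by RP-HPLC with UV detection at 216 nm. The rate constant came from ln(A/A0) versus time (at least five points). Half-life assumed pseudo-first-order kinetics, from 3–5 measurements.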
# Mu-type opioid receptor [4] = biological target: Mu-type opioid receptor (Cavia porcellus, UniProt P97266); experiment: Inhibition of Opioid receptor mu 1 of guinea pig ileum; assay type: tissue-based
# Mu-type opioid receptor (Cavia porcellus, UniProt P97266), sequence (P97266 whole entry): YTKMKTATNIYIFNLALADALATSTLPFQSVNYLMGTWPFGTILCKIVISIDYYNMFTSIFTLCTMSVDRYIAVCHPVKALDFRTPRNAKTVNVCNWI
# Procedure, shortened: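 Guinea pig ileum in Krebs solution at 37 °C, initial tension 0.8 g, equilibrated 60 min under electrical stimulation. Electrically evoked contractions were inhibited, using noncumulative dose–response curves, with IC50 from sigmoidal curve fitting.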
# Rattus norvegicus [5] = species on record: Rattus norvegicus; experiment: In vitro effective dose against [35S]GTP-gamma-S, binding to rat brain membranes; assay type: functional; conditions: Membrane
# Procedure, shortened: (§1)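 Rat brain membranes (about 10 µg protein) with 0.05 nM [35S]GTPγS, 100 µM GDP and compound at 10^-9–10^-5 M, in Tris-EGTA buffer (1 mM EGTA, 3 mM MgCl2, NaCl, pH 7.4), at 30 °C for 60 min. Basal binding was measured without compound; nonspecific binding with 100 µM GTPγS. GF/B filtration was used, with three experiments in triplicate. Stimulation is expressed as percent of specific binding.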
# Mu-type opioid receptor [6] = biological target: T1, Mu-type opioid receptor; experiment: Displacement of [3H]DAMGO from Opioid receptor mu 1 of rat brain membranes; assay type: cell membranes, Membrane
# Rattus norvegicus [7] = species on record: Rattus norvegicus; experiment: In vitro percent maximal stimulation of [35S]GTP-gamma-S, binding by the compound in rat brain membranes; assay type: functional; conditions: Membrane; procedure, shortened: as §1
# Mu-type opioid receptor [8] = biological target: Mu-type opioid receptor (Mus musculus, UniProt P42866); experiment: Inhibition of Mu opioid receptor of mouse vas deferens
# Mu-type opioid receptor (Mus musculus, UniProt P42866), sequence (P42866 whole entry): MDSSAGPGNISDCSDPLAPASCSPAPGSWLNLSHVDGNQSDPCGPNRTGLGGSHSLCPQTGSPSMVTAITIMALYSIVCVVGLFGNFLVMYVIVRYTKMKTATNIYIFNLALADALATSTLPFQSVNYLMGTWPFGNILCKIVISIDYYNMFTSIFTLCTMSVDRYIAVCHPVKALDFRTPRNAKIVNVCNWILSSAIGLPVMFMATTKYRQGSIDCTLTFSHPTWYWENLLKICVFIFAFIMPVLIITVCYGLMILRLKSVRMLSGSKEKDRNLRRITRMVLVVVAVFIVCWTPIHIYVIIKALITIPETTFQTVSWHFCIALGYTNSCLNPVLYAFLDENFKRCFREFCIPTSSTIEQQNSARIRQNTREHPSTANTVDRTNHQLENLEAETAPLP
# Procedure, shortened: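 Mouse vas deferens in Mg-free Krebs at 31 °C, 0.1 g initial tension, equilibrated 30 min under electrical stimulation. Inhibition of evoked contractions was measured with noncumulative dose–response curves, and IC50 was obtained by sigmoidal fitting.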
# Mu-type opioid receptor [9] = biological target: T1, Mu-type opioid receptor; experiment: Affinity for Opioid receptor mu 1 in rat brain membranes; assay type: cell membranes
# Procedure, shortened: (§2)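 Wistar rat brain membranes without cerebellum (300–500 µg protein) in 50 mM Tris-HCl, pH 7.4, for competition binding. Incubation was stopped by vacuum filtration on GF/C filters, with two ice-cold buffer washes, then scintillation counting. Nonspecific binding was defined with 10 µM naloxone. Each assay was run in duplicate and repeated at least three times, with nonlinear least-squares fitting.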
# Mu-type opioid receptor [10] = biological target: T1, Mu-type opioid receptor; experiment: In vitro binding affinity towards Opioid receptor mu 1 in rat brain membranes; assay type: cell membranes; procedure, shortened: as §2
Structure (SMILES),Ki [1],Ki (Mu-type opioid receptor [2]),half-life [3],IC50 (Mu-type opioid receptor [4]),ED50 (Rattus norvegicus [5]),Ki (Mu-type opioid receptor [6]),Max stimulation (Rattus norvegicus [7]),IC50 (Mu-type opioid receptor [8]),Ki (Mu-type opioid receptor [9]),IC50 (Mu-type opioid receptor [10])
C[C@@H](c1ccccc1)[C@H](NC(=O)[C@H](Cc1ccccc1)NC(=O)[C@@H]1CCCN1C(=O)[C@@H](N)Cc1ccc(O)cc1)C(N)=O,6360 nM,0.97 nM,16.1 min,3.46 nM,139 nM,1.67 nM,148%,9.15 nM,,
C[C@H](c1ccccc1)[C@@H](NC(=O)[C@H](Cc1c[nH]c2ccccc12)NC(=O)[C@@H]1CCCN1C(=O)[C@@H](N)Cc1ccc(O)cc1)C(N)=O,,43.6 nM,,,1490 nM,45.3 nM,114%,,,
C[C@H](c1ccccc1)[C@@H](NC(=O)[C@H](Cc1ccccc1)NC(=O)[C@@H]1CCCN1C(=O)[C@@H](N)Cc1ccc(O)cc1)C(N)=O,5180 nM,127 nM,,816 nM,104 nM,250 nM,108%,> 10000 nM,,
C[C@H](c1ccccc1)[C@H](NC(=O)[C@H](Cc1ccccc1)NC(=O)[C@@H]1CCCN1C(=O)[C@@H](N)Cc1ccc(O)cc1)C(N)=O,4900 nM,23.4 nM,,89.9 nM,455 nM,69.5 nM,132%,235 nM,,
N[C@@H](Cc1ccc(O)cc1)C(=O)N1CCC[C@H]1C(=O)N[C@@H](Cc1ccccc1)C(=O)O (H-Tyr-Pro-Phe-OH),,,,,,,,,46.3 nM,161 nM
C[C@@H](c1ccccc1)[C@@H](NC(=O)[C@H](Cc1ccccc1)NC(=O)[C@@H]1CCCN1C(=O)[C@@H](N)Cc1ccc(O)cc1)C(N)=O,> 10000 nM,47.7 nM,,589 nM,572 nM,104 nM,115%,> 10000 nM,,
C[C@@H](c1ccccc1)[C@@H](NC(=O)[C@@H]1CCCN1C(=O)[C@@H](N)Cc1ccc(O)cc1)C(=O)N[C@@H](Cc1ccccc1)C(N)=O,> 10000 nM,,,,53 nM,,103%,,,
C[C@@H](c1ccccc1)[C@@H](NC(=O)[C@H](Cc1c[nH]c2ccccc12)NC(=O)[C@@H]1CCCN1C(=O)[C@@H](N)Cc1ccc(O)cc1)C(N)=O,,47 nM,,,784 nM,107 nM,124%,,,
NC(=O)[C@H](Cc1ccccc1)NC(=O)[C@H](Cc1ccccc1)NC(=O)[C@@H]1CCCN1C(=O)[C@@H](N)Cc1ccc(O)cc1 [ENDOMORPHIN 2],,,3.8 min,,,,213%,,,
C[C@@H](c1ccccc1)[C@H](NC(=O)[C@H](Cc1c[nH]c2ccccc12)NC(=O)[C@@H]1CCCN1C(=O)[C@@H](N)Cc1ccc(O)cc1)C(N)=O,,0.47 nM,10.7 min,,114 nM,0.8 nM,163%,,,
C[C@H](c1ccccc1)[C@H](NC(=O)[C@H](Cc1c[nH]c2ccccc12)NC(=O)[C@@H]1CCCN1C(=O)[C@@H](N)Cc1ccc(O)cc1)C(N)=O,,23.4 nM,,,209 nM,26.3 nM,126%,,,
C[C@H](c1ccccc1)[C@@H](NC(=O)[C@@H]1CCCN1C(=O)[C@@H](N)Cc1ccc(O)cc1)C(=O)N[C@@H](Cc1ccccc1)C(N)=O,6760 nM,,,,7.7 nM,,105%,,,
C[C@H](c1ccccc1)[C@H](NC(=O)[C@@H]1CCCN1C(=O)[C@@H](N)Cc1ccc(O)cc1)C(=O)N[C@@H](Cc1ccccc1)C(N)=O,> 10000 nM,,,,1800 nM,,146%,,,
NC(=O)[C@H](Cc1ccccc1)NC(=O)[C@H](Cc1c[nH]c2ccccc12)NC(=O)[C@@H]1CCCN1C(=O)[C@@H](N)Cc1ccc(O)cc1 [ENDOMORPHIN-1],,,4.9 min,,289 nM,,237%,,,
C[C@@H](c1ccccc1)[C@H](NC(=O)[C@@H]1CCCN1C(=O)[C@@H](N)Cc1ccc(O)cc1)C(=O)N[C@@H](Cc1ccccc1)C(N)=O,179 nM,,,,1610 nM,,160%,,,
